Data: ChEMBL document CHEMBL1144611, “Optimization of 1,4-diazepan-2-one containing dipeptidyl peptidase IV inhibitors for the treatment of type 2 diabetes” (Bioorg Med Chem Lett, 2007)

What was measured:
Dipeptidyl peptidase 2 = Dipeptidyl peptidase 2 (Homo sapiens, UniProt Q9UHL4); assay: Inhibition of QPP
[1] = Cmax in Sprague-Dawley rat at 1 mg/kg, iv or 2 mg/kg, po; format: ADME, organism-based; settings: in vivo
Summary of the method: (§1)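 Single iv dose of 1 mg/kg or oral dose of 2 mg/kg, given in water. Plasma clearance and half-life come from dosing; Cmax is the peak plasma level after oral dosing. Oral bioavailability was derived from the po versus iv data.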

[2] = Plasma clearance in Sprague-Dawley rat at 1 mg/kg, iv or 2 mg/kg, po; format: ADME, organism-based; summary of the method: as §1
[3] = Half life in Sprague-Dawley rat at 1 mg/kg, iv or 2 mg/kg, po; format: ADME, organism-based; settings: in vivo; summary of the method: as §1
[4] = Bioavailability in Sprague-Dawley rat at 2 mg/kg, po; format: ADME, organism-based; settings: in vivo; summary of the method: as §1
[5] = Plasma clearance in dog at 1 mg/kg, iv or 2 mg/kg, po; format: ADME, organism-based, Canis lupus familiaris; summary of the method: as §1
[6] = Plasma clearance in monkey at 1 mg/kg, iv or 2 mg/kg, po; format: ADME, organism-based, Macaca mulatta; settings: rhesus monkey; summary of the method: as §1
[7] = (§2) Half life in dog at 1 mg/kg, iv or 2 mg/kg, po; format: ADME, organism-based, Canis lupus familiaris; settings: in vivo; summary of the method: as §1
[8] = Half life in monkey at 1 mg/kg, iv or 2 mg/kg, po; format: ADME, organism-based, Macaca mulatta; settings: rhesus monkey, in vivo; summary of the method: as §1
[9] = Bioavailability in dog at 2 mg/kg, po; format: ADME, organism-based, Canis lupus familiaris; settings: in vivo; summary of the method: as §1
[10] = Bioavailability in monkey at 2 mg/kg, po; format: ADME, organism-based, Macaca mulatta; settings: rhesus monkey, in vivo; summary of the method: as §1
[11] = Cmax in dog at 1 mg/kg, iv or 2 mg/kg, po; format: ADME, organism-based, Canis lupus familiaris; settings: in vivo; summary of the method: as §1
[12] = Cmax in monkey at 1 mg/kg, iv or 2 mg/kg, po; format: ADME, organism-based, Macaca mulatta; settings: rhesus monkey, in vivo; summary of the method: as §1
Canis familiaris = assay: as §2; format: ADME, organism-based, Canis lupus familiaris; settings: in vivo; summary of the method: as §1
Dipeptidyl peptidase 4 = Dipeptidyl peptidase 4 (Homo sapiens, UniProt P27487); assay: Inhibition of DPP4
Sequence of Dipeptidyl peptidase 4 (P27487 whole entry): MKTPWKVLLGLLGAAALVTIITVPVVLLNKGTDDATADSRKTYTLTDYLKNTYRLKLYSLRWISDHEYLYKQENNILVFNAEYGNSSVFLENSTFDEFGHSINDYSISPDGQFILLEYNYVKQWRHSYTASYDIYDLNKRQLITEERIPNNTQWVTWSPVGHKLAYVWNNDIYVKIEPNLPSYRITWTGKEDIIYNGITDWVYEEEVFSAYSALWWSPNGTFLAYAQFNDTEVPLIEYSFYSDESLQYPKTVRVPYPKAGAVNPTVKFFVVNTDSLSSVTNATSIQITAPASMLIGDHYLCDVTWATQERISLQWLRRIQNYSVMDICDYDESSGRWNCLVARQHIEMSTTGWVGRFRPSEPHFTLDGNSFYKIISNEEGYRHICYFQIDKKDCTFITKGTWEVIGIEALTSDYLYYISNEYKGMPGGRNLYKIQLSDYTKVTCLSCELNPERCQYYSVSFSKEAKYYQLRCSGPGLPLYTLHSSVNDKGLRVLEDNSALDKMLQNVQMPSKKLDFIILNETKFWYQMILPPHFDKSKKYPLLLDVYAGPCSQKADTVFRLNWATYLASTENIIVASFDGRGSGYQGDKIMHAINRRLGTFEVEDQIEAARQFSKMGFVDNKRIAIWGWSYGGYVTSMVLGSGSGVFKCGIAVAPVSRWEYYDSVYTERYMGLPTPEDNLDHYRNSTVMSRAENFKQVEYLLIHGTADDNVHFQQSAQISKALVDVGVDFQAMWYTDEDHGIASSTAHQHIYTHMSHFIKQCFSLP

Dipeptidyl peptidase 8 = Dipeptidyl peptidase 8 (Homo sapiens, UniProt Q6V1X1); assay: Inhibition of DPP8
Sequence of Dipeptidyl peptidase 8 (Q6V1X1 whole entry): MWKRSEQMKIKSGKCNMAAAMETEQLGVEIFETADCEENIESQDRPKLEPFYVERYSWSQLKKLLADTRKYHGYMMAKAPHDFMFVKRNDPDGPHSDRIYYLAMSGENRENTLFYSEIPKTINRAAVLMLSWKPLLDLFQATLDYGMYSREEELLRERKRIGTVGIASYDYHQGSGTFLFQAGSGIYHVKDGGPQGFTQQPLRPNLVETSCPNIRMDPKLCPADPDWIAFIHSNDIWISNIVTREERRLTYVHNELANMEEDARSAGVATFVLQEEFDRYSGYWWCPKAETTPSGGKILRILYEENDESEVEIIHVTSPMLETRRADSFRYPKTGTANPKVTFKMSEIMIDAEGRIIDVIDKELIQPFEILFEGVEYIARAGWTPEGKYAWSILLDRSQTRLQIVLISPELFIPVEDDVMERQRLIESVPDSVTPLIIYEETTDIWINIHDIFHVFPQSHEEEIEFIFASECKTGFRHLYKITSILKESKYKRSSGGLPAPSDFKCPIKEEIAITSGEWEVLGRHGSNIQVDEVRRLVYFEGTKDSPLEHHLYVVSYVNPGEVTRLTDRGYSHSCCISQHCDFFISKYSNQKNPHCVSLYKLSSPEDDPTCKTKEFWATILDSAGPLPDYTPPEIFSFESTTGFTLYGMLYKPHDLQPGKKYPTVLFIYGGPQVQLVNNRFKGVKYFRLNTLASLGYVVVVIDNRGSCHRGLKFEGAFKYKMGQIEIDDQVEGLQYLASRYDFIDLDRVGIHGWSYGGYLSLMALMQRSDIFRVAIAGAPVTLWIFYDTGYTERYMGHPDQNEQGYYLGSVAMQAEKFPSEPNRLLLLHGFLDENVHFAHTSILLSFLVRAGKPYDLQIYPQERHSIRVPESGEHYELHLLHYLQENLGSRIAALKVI

IC50 (Dipeptidyl peptidase 2) | Cmax [1] | clearance [2] | half-life [3] | bioavailability [4] | SMILES | further results
> 100 µM |  |  |  |  | N[C@@H](CC(=O)N1CCCNC(=O)C1)Cc1cc(F)c(F)cc1F | 
 | 570 nM | 51 mL/min/kg | 4.3 h | 45% | C[C@@H]1C(=O)N(C2CC2)CCCN1C(=O)C[C@H](N)Cc1cc(F)c(F)cc1F | 
 | 10 nM | 97 mL/min/kg | 2 h | 8.1% | C[C@@H]1CCN(C(=O)C[C@H](N)Cc2cc(F)c(F)cc2F)[C@H](Cc2ccccn2)C(=O)N1 | 
> 100 µM | 30 nM | 152 mL/min/kg | 0.8 h | 7.4% | CCN1CCCN(C(=O)C[C@H](N)Cc2cc(F)ccc2F)[C@H](C)C1=O | 
> 100 µM | 130 nM | 113 mL/min/kg | 1.3 h | 29% | C[C@@H]1C(=O)N(C)CCCN1C(=O)C[C@H](N)Cc1cc(F)c(F)cc1F | 
> 100 µM | 50 nM | 132 mL/min/kg | 1.6 h | 19% | C[C@@H]1C(=O)N(C2CC2)CCCN1C(=O)C[C@H](N)Cc1cc(F)ccc1F | 
 | 80 nM | 82 mL/min/kg | 1.7 h | 23% | C[C@@H]1C(=O)N(CC(F)(F)F)CCCN1C(=O)C[C@H](N)Cc1cc(F)c(F)cc1F | 

More lines, now with the values behind:

SMILES | IC50 (Dipeptidyl peptidase 2) | Cmax [1] | clearance [2] | half-life [3] | bioavailability [4] | further results
C[C@@H]1C(=O)N2CCC[C@@H]2CCN1C(=O)C[C@H](N)Cc1cc(F)c(F)cc1F |  | 40 nM | 152 mL/min/kg | 1.4 h | 21% | 
C[C@H]1CNC(=O)[C@@H](C)N(C(=O)C[C@H](N)Cc2cc(F)c(F)cc2F)C1 |  | 140 nM | 92.8 mL/min/kg | 1.5 h | 49% | clearance [5]: 8.1 mL/min/kg; clearance [6]: 39.4 mL/min/kg; half-life [7]: 8.1 h; half-life [8]: 4.4 h; bioavailability [9]: 77%; bioavailability [10]: 59%; Cmax [11]: 1210 nM; Cmax [12]: 290 nM
C[C@@H]1CCN(C(=O)C[C@H](N)Cc2cc(F)c(F)cc2F)[C@H](C)C(=O)N1 |  | 170 nM | 87 mL/min/kg | 1.5 h | 64% | clearance [5]: 8.5 mL/min/kg; clearance [6]: 42.3 mL/min/kg; t1/2 (Canis familiaris): 7.2 h; half-life [8]: 4.7 h; bioavailability [9]: 88%; bioavailability [10]: 71%; Cmax [11]: 1290 nM; Cmax [12]: 430 nM
C[C@@H]1C(=O)N[C@H](C(F)(F)F)CCN1C(=O)C[C@H](N)Cc1cc(F)c(F)cc1F | > 100 µM |  |  |  |  | IC50 (Dipeptidyl peptidase 4): 0.139 µM
N[C@@H](CC(=O)N1CCCNC(=O)C1CC(F)(F)F)Cc1cc(F)c(F)cc1F (some centres undefined) |  | 90 nM | 94 mL/min/kg | 2 h | 36% | 
C[C@@H]1C(=O)N(CC(=O)O)CCCN1C(=O)C[C@H](N)Cc1cc(F)ccc1F | > 100 µM |  |  |  |  | IC50 (Dipeptidyl peptidase 4): 0.0699 µM; IC50 (Dipeptidyl peptidase 8): > 100 µM
COC(=O)CN1CCCN(C(=O)C[C@H](N)Cc2cc(F)ccc2F)[C@H](C)C1=O | > 100 µM |  |  |  |  | IC50 (Dipeptidyl peptidase 4): 0.0116 µM
CC1C(=O)NCCCN1C(=O)C[C@H](N)Cc1cc(F)ccc1F (some centres undefined) | > 100 µM |  |  |  |  | 
CC1CCNC(=O)CN1C(=O)C[C@H](N)Cc1cc(F)c(F)cc1F (stereo in doubt; 13a) | 44 µM |  |  |  |  | IC50 (Dipeptidyl peptidase 4): 0.765 µM; IC50 (Dipeptidyl peptidase 8): > 100 µM
CC1CCNC(=O)CN1C(=O)C[C@H](N)Cc1cc(F)c(F)cc1F (stereo in doubt; 13b) | > 100 µM |  |  |  |  | IC50 (Dipeptidyl peptidase 4): 1.05 µM; IC50 (Dipeptidyl peptidase 8): > 100 µM
